Tested on: HEK-293T
Test: Multiplex assay against HEK293T
Type: toxicity, cell-based
Conditions: human
Procedure, shortened: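 Live cells carried four stains from seeding: Hoechst33342, BioTracker Green Microtubule Cytoskeleton Dye, MitoTracker Red and Annexin V Alexa Fluor 680. They were imaged on a CQ1 microscope at 37°C and 5% CO2 after compound addition. Using CellPathfinder machine-learning gating, cells were split into Hoechst high-intensity objects or normal cells, normal cells into healthy, pyknosed or fragmented nuclei, and pyknosed cells into mitotic or apoptotic; tubulin, mitochondrial-mass and membrane-permeability phenotypes are per cents of healthy-nucleus cells.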

[1] = 12 h, 1 µM, compound concentration 1 uM, replicate 1
[2] = 12 h, 1 µM, compound concentration 1 uM, replicate 2
[3] = 12 h, 10 µM, compound concentration 10 uM, replicate 1
[4] = 12 h, 10 µM, compound concentration 10 uM, replicate 2
[5] = 24 h, 1 µM, compound concentration 1 uM, replicate 1
[6] = 24 h, 1 µM, compound concentration 1 uM, replicate 2
[7] = 24 h, 10 µM, compound concentration 10 uM, replicate 1
[8] = 24 h, 10 µM, compound concentration 10 uM, replicate 2
[9] = 48 h, 1 µM, compound concentration 1 uM, replicate 1
[10] = 48 h, 1 µM, compound concentration 1 uM, replicate 2
[11] = 48 h, 10 µM, compound concentration 10 uM, replicate 1
[12] = 48 h, 10 µM, compound concentration 10 uM, replicate 2

Question: With CN[C@@H](C)C(=O)N[C@H](C(=O)N1CCC[C@H]1C(=O)Nc1snnc1-c1ccccc1)C1CCCCC1 [GDC-0152] as the molecule, how does the “Population Apoptotic (%)” value [1] read?
Answer: 31%

Question: And the “Population Fragmented Nuclei (%)” value [1]?
Answer: 5%

Question: And the “Population Healthy Nuclei (%)” value [1]?
Answer: 78%

Question: What about the “Population Hoechst High Intensity Objects (%)” value [1] of the same molecule?
Answer: 5%

Question: And the “Population Membrane Permeable-Phenotype (%)” value [1]?
Answer: 0%

Question: And the “Population Mitochondria Different-Phenotype (%)” value [1]?
Answer: 41%

Question: What about the “Population Mitotic Cells (%)” value [1] of the same molecule?
Answer: 68%

Question: What about the “Population Normal (%)” value [1] of the same molecule?
Answer: 94%

Question: What about the “Population Pyknosed Nuclei (%)” value [1] of the same molecule?
Answer: 15%

Question: And the “Population Tubulin-Different-Phenotype (%)” value [1]?
Answer: 35%

Question: And the “Total Cell Count” value [1]?
Answer: 444

Question: What about the “Population Apoptotic (%)” value [2] of the same molecule?
Answer: 60%

Question: What about the “Population Healthy Nuclei (%)” value [2] of the same molecule?
Answer: 79%

Question: And the “Population Hoechst High Intensity Objects (%)” value [2]?
Answer: 7%

Question: What about the “Population Mitochondria Different-Phenotype (%)” value [2] of the same molecule?
Answer: 62%

Question: What about the “Population Mitotic Cells (%)” value [2] of the same molecule?
Answer: 39%

Question: And the “Population Normal (%)” value [2]?
Answer: 92%

Question: And the “Population Pyknosed Nuclei (%)” value [2]?
Answer: 14%

Question: And the “Population Tubulin-Different-Phenotype (%)” value [2]?
Answer: 26%

Question: What about the “Total Cell Count” value [2] of the same molecule?
Answer: 314

Question: And the “Population Apoptotic (%)” value [3]?
Answer: 50%

Question: What about the “Population Fragmented Nuclei (%)” value [3] of the same molecule?
Answer: 6%

Question: And the “Population Healthy Nuclei (%)” value [3]?
Answer: 73%

Question: And the “Population Hoechst High Intensity Objects (%)” value [3]?
Answer: 13%

Question: And the “Population Membrane Permeable-Phenotype (%)” value [3]?
Answer: 0%

Question: What about the “Population Mitochondria Different-Phenotype (%)” value [3] of the same molecule?
Answer: 78%

Question: What about the “Population Mitotic Cells (%)” value [3] of the same molecule?
Answer: 49%

Question: What about the “Population Normal (%)” value [3] of the same molecule?
Answer: 86%

Question: What about the “Population Pyknosed Nuclei (%)” value [3] of the same molecule?
Answer: 20%

Question: What about the “Population Tubulin-Different-Phenotype (%)” value [3] of the same molecule?
Answer: 78%

Question: And the “Total Cell Count” value [3]?
Answer: 362

Question: What about the “Population Apoptotic (%)” value [4] of the same molecule?
Answer: 72%

Question: What about the “Population Fragmented Nuclei (%)” value [4] of the same molecule?
Answer: 7%

Question: What about the “Population Hoechst High Intensity Objects (%)” value [4] of the same molecule?
Answer: 20%

Question: And the “Population Mitochondria Different-Phenotype (%)” value [4]?
Answer: 89%

Question: And the “Population Mitotic Cells (%)” value [4]?
Answer: 28%

Question: What about the “Population Normal (%)” value [4] of the same molecule?
Answer: 80%

Question: What about the “Population Pyknosed Nuclei (%)” value [4] of the same molecule?
Answer: 18%

Question: What about the “Population Tubulin-Different-Phenotype (%)” value [4] of the same molecule?
Answer: 72%

Question: What about the “Total Cell Count” value [4] of the same molecule?
Answer: 330

Question: And the “Population Apoptotic (%)” value [5]?
Answer: 30%

Question: And the “Population Fragmented Nuclei (%)” value [5]?
Answer: 8%

Question: What about the “Population Healthy Nuclei (%)” value [5] of the same molecule?
Answer: 80%

Question: What about the “Population Hoechst High Intensity Objects (%)” value [5] of the same molecule?
Answer: 4%

Question: What about the “Population Membrane Permeable-Phenotype (%)” value [5] of the same molecule?
Answer: 1%

Question: What about the “Population Mitochondria Different-Phenotype (%)” value [5] of the same molecule?
Answer: 28%

Question: And the “Population Mitotic Cells (%)” value [5]?
Answer: 69%

Question: What about the “Population Normal (%)” value [5] of the same molecule?
Answer: 95%

Question: What about the “Population Pyknosed Nuclei (%)” value [5] of the same molecule?
Answer: 10%

Question: And the “Population Tubulin-Different-Phenotype (%)” value [5]?
Answer: 23%

Question: And the “Total Cell Count” value [5]?
Answer: 601

Question: And the “Population Apoptotic (%)” value [6]?
Answer: 38%

Question: What about the “Population Fragmented Nuclei (%)” value [6] of the same molecule?
Answer: 5%

Question: What about the “Population Healthy Nuclei (%)” value [6] of the same molecule?
Answer: 82%

Question: And the “Population Hoechst High Intensity Objects (%)” value [6]?
Answer: 6%

Question: And the “Population Membrane Permeable-Phenotype (%)” value [6]?
Answer: 0%

Question: What about the “Population Mitochondria Different-Phenotype (%)” value [6] of the same molecule?
Answer: 53%

Question: What about the “Population Mitotic Cells (%)” value [6] of the same molecule?
Answer: 61%

Question: What about the “Population Normal (%)” value [6] of the same molecule?
Answer: 93%

Question: And the “Population Pyknosed Nuclei (%)” value [6]?
Answer: 12%

Question: And the “Population Tubulin-Different-Phenotype (%)” value [6]?
Answer: 22%

Question: And the “Total Cell Count” value [6]?
Answer: 387

Question: And the “Population Apoptotic (%)” value [7]?
Answer: 45%

Question: And the “Population Fragmented Nuclei (%)” value [7]?
Answer: 10%

Question: And the “Population Healthy Nuclei (%)” value [7]?
Answer: 71%

Question: What about the “Population Hoechst High Intensity Objects (%)” value [7] of the same molecule?
Answer: 7%

Question: And the “Population Membrane Permeable-Phenotype (%)” value [7]?
Answer: 0%

Question: What about the “Population Mitochondria Different-Phenotype (%)” value [7] of the same molecule?
Answer: 74%

Question: What about the “Population Mitotic Cells (%)” value [7] of the same molecule?
Answer: 54%

Question: And the “Population Normal (%)” value [7]?
Answer: 92%

Question: What about the “Population Pyknosed Nuclei (%)” value [7] of the same molecule?
Answer: 17%

Question: And the “Population Tubulin-Different-Phenotype (%)” value [7]?
Answer: 69%

Question: And the “Total Cell Count” value [7]?
Answer: 454

Question: And the “Population Apoptotic (%)” value [8]?
Answer: 60%

Question: And the “Population Fragmented Nuclei (%)” value [8]?
Answer: 12%

Question: What about the “Population Healthy Nuclei (%)” value [8] of the same molecule?
Answer: 68%

Question: What about the “Population Hoechst High Intensity Objects (%)” value [8] of the same molecule?
Answer: 21%

Question: What about the “Population Mitochondria Different-Phenotype (%)” value [8] of the same molecule?
Answer: 80%

Question: And the “Population Mitotic Cells (%)” value [8]?
Answer: 40%

Question: What about the “Population Normal (%)” value [8] of the same molecule?
Answer: 78%

Question: And the “Population Pyknosed Nuclei (%)” value [8]?
Answer: 19%

Question: What about the “Population Tubulin-Different-Phenotype (%)” value [8] of the same molecule?
Answer: 58%

Question: And the “Total Cell Count” value [8]?
Answer: 400

Question: What about the “Population Apoptotic (%)” value [9] of the same molecule?
Answer: 31%

Question: And the “Population Fragmented Nuclei (%)” value [9]?
Answer: 12%

Question: What about the “Population Healthy Nuclei (%)” value [9] of the same molecule?
Answer: 78%

Question: And the “Population Hoechst High Intensity Objects (%)” value [9]?
Answer: 4%

Question: And the “Population Membrane Permeable-Phenotype (%)” value [9]?
Answer: 1%

Question: What about the “Population Mitochondria Different-Phenotype (%)” value [9] of the same molecule?
Answer: 22%

Question: What about the “Population Mitotic Cells (%)” value [9] of the same molecule?
Answer: 68%

Question: And the “Population Normal (%)” value [9]?
Answer: 95%

Question: And the “Population Pyknosed Nuclei (%)” value [9]?
Answer: 9%

Question: And the “Population Tubulin-Different-Phenotype (%)” value [9]?
Answer: 16%

Question: And the “Total Cell Count” value [9]?
Answer: 928

Question: What about the “Population Apoptotic (%)” value [10] of the same molecule?
Answer: 40%

Question: What about the “Population Fragmented Nuclei (%)” value [10] of the same molecule?
Answer: 10%

Question: What about the “Population Healthy Nuclei (%)” value [10] of the same molecule?
Answer: 82%

Question: What about the “Population Hoechst High Intensity Objects (%)” value [10] of the same molecule?
Answer: 3%

Question: And the “Population Mitochondria Different-Phenotype (%)” value [10]?
Answer: 29%

Question: And the “Population Mitotic Cells (%)” value [10]?
Answer: 60%

Question: What about the “Population Normal (%)” value [10] of the same molecule?
Answer: 96%

Question: What about the “Population Pyknosed Nuclei (%)” value [10] of the same molecule?
Answer: 6%

Question: And the “Total Cell Count” value [10]?
Answer: 603

Question: What about the “Population Apoptotic (%)” value [11] of the same molecule?
Answer: 47%

Question: What about the “Population Fragmented Nuclei (%)” value [11] of the same molecule?
Answer: 12%

Question: What about the “Population Healthy Nuclei (%)” value [11] of the same molecule?
Answer: 73%

Question: What about the “Population Hoechst High Intensity Objects (%)” value [11] of the same molecule?
Answer: 16%

Question: And the “Population Membrane Permeable-Phenotype (%)” value [11]?
Answer: 0%

Question: What about the “Population Mitochondria Different-Phenotype (%)” value [11] of the same molecule?
Answer: 74%

Question: And the “Population Mitotic Cells (%)” value [11]?
Answer: 52%

Question: What about the “Population Normal (%)” value [11] of the same molecule?
Answer: 83%

Question: What about the “Population Pyknosed Nuclei (%)” value [11] of the same molecule?
Answer: 13%

Question: And the “Population Tubulin-Different-Phenotype (%)” value [11]?
Answer: 55%

Question: What about the “Total Cell Count” value [11] of the same molecule?
Answer: 538

Question: And the “Population Apoptotic (%)” value [12]?
Answer: 60%

Question: And the “Population Healthy Nuclei (%)” value [12]?
Answer: 70%

Question: What about the “Population Hoechst High Intensity Objects (%)” value [12] of the same molecule?
Answer: 21%

Question: And the “Population Mitochondria Different-Phenotype (%)” value [12]?
Answer: 76%

Question: What about the “Population Mitotic Cells (%)” value [12] of the same molecule?
Answer: 39%

Question: What about the “Population Normal (%)” value [12] of the same molecule?
Answer: 78%

Question: What about the “Population Pyknosed Nuclei (%)” value [12] of the same molecule?
Answer: 17%

Question: And the “Population Tubulin-Different-Phenotype (%)” value [12]?
Answer: 52%

Question: And the “Total Cell Count” value [12]?
Answer: 417
